Assay results published in ChEMBL document CHEMBL5104210, “Discovery of antipsychotic loxapine derivatives against intracellular multidrug-resistant bacteria” (RSC Med Chem, 2022).

Key:
[1] = Selectivity ratio of CC50 for cytotoxicity against mouse RAW264.7 cells to EC50 for antibacterial activity against intracellular multidrug-resistant Salmonella typhimurium ATCC14028 infected in mouse RAW264.7 cells; format: toxicity, cell-based; conditions: read-out: Ratio CC50/EC50
Summary of the method: (§1)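 RAW264.7 cells were seeded for 20 h, then infected for 1 h at MOI 50 with RFP-expressing bacteria (2 h subculture, OD600 0.6 ≈ 1×10^8 CFU/mL). Gentamicin 100 mg/L was given for 1 h, then compound plus 20 mg/L gentamicin for 24 h. Cells were stained with CellTracker Green, fixed, and stained with DAPI. Whole-well high-content imaging gave intracellular RFP intensity for EC50 and DAPI nuclei counts for CC50.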

[2] = Cytotoxicity against mouse RAW264.7 cells assessed as reduction in number of cells by DAPI staining based high-content image analysis; format: toxicity, cell-based
Summary of the method: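 RAW264.7 seeded 20 h, infected 1 h with RFP-expressing S. Typhimurium (MOI 50), 100 mg/L gentamicin 1 h, then compound with 20 mg/L gentamicin 24 h. Cells stained with CellTracker Green, fixed in 3.7% formaldehyde, DAPI 0.2 mg/L. Whole-well high-content imaging at 10×; viable cells counted as DAPI-stained nuclei; CC50 calculated.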

[3] = test system: Salmonella typhimurium; test: Antibacterial activity against intracellular multidrug-resistant Salmonella typhimurium ATCC14028 infected in mouse RAW264.7 cells assessed as reduction in intracellular bacterial survival level by RFP staining based high-content image analysis; format: functional, organism-based, Salmonella enterica subsp. enterica serovar Typhimurium; conditions: Salmonella enterica, ATCC14028, RAW264.7; summary of the method: as §1
[4] = test system: Salmonella typhi; test: Antibacterial activity against Salmonella typhi infected in mouse RAW264.7 cells assessed as reduction in number of viable intracellular bacteria incubated for 24 hrs by CFU assay; format: functional, organism-based, Salmonella enterica subsp. enterica serovar Typhi; conditions: Salmonella enterica, RAW264.7, 24 h
Summary of the method: (§2)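 Bacteria were subcultured 1:100 from overnight LB cultures for 2 h at 37°C and resuspended in PBS to OD600 0.6. Host cells in 6-well plates were infected at MOI 25 for 1 h, treated with 100 mg/L gentamicin for 1 h, then given compound plus 20 mg/L gentamicin for 24 h. Cells were lysed in 0.1% Triton X-100, and lysates were serially diluted and plated on LB agar (37°C, 18 h) for CFU counts.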

[5] = test system: Salmonella typhimurium; test: Antibacterial activity against intracellular multidrug-resistant Salmonella typhimurium ATCC14028 infected in mouse J774.1 cells assessed as reduction in viability of intracellular bacteria incubated for 24 hrs in presence of gentamicin by CFU assay; format: functional, organism-based, Salmonella enterica subsp. enterica serovar Typhimurium; conditions: Salmonella enterica, ATCC14028, J774.1, 24 h; summary of the method: as §2
[6] = Cytotoxicity against human monocytic THP-1 cells assessed as reduction in cell viability in presence of gentamicin and measured after 24 hrs by MTT assay; format: toxicity, cell-based
Summary of the method: (§3)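 Cells were seeded and grown 20 h, then given test compound for 24 h. Media were DMEM + 10% heat-inactivated FBS (RAW264.7, J774.1, INT-407), RPMI 1640 + 10% FBS (THP-1) and McCoy's 5A + 10% FBS (HT-29, HCT-116), at 37°C and 5% CO2. MTT was added at 0.5 g/L for 1 h, formazan dissolved in DMSO, and A570 read. CC50 was calculated by curve fitting.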

[7] = test system: Salmonella typhimurium; test: Antibacterial activity against intracellular ciprofloxacin-resistant Salmonella typhimurium NL10 infected in mouse RAW264.7 cells assessed as reduction in number of intracellular bacteria incubated for 24 hrs in presence of gentamycin by CFU assay; format: functional, organism-based, Salmonella enterica subsp. enterica serovar Typhimurium; conditions: Salmonella enterica, NL10, RAW264.7, 24 h; summary of the method: as §2
[8] = Cytotoxicity against PMA induced human macrophagic THP-1 cells assessed as reduction in cell viability in presence of gentamicin and measured after 24 hrs by MTT assay; format: toxicity, cell-based; conditions: PMA induced macrophagic THP-1 cells; summary of the method: as §3
[9] = Cytotoxicity against mouse J774.1 cells assessed as reduction in cell viability in presence of gentamicin and measured after 24 hrs by MTT assay; format: toxicity, cell-based; summary of the method: as §3
[10] = test system: Listeria monocytogenes; test: Antibacterial activity against Listeria monocytogenes infected in mouse RAW264.7 cells assessed as reduction in number of viable intracellular bacteria incubated for 24 hrs by CFU assay; format: functional, organism-based; conditions: RAW264.7, 24 h
Summary of the method: (§4)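 RAW264.7 macrophages in DMEM + 10% heat-inactivated FBS infected 1 h at MOI 25 with bacteria (overnight LB culture diluted 1:100, grown 2 h at 37°C, resuspended in PBS to OD600 0.6). Washed, 100 mg/L gentamicin 1 h, then compound plus 20 mg/L gentamicin for 24 h. Lysed in 0.1% Triton X-100/PBS 10 min at 37°C, lysates serially diluted onto LB agar, colonies counted after 18 h at 37°C.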

[11] = test system: Salmonella typhimurium; test: Antibacterial activity against intracellular multidrug-resistant Salmonella typhimurium ATCC14028 infected in human HCT-116 cells assessed as reduction in viability of intracellular bacteria incubated for 24 hrs in presence of gentamicin by CFU assay; format: functional, organism-based, Salmonella enterica subsp. enterica serovar Typhimurium; conditions: Salmonella enterica, ATCC14028, HCT-116, 24 h; summary of the method: as §2
[12] = test system: Salmonella typhimurium; test: Antibacterial activity against intracellular multidrug-resistant Salmonella typhimurium ATCC14028 infected in PMA induced human macrophagic THP-1 cells assessed as reduction in viability of intracellular bacteria incubated for 24 hrs in presence of gentamicin by CFU assay; format: functional, organism-based, Salmonella enterica subsp. enterica serovar Typhimurium; conditions: Salmonella enterica, ATCC14028, THP-1, 24 h; summary of the method: as §2
[13] = Cytotoxicity against mouse RAW264.7 cells assessed as reduction in cell viability measured after 24 hrs by MTT assay; format: toxicity, cell-based; summary of the method: as §3
[14] = test system: Salmonella typhimurium; test: Antibacterial activity against intracellular multidrug-resistant Salmonella typhimurium ATCC14028 infected in human monocytic THP-1 cells assessed as reduction in viability of intracellular bacteria incubated for 24 hrs in presence of gentamicin by CFU assay; format: functional, organism-based, Salmonella enterica subsp. enterica serovar Typhimurium; conditions: Salmonella enterica, ATCC14028, THP-1, 24 h; summary of the method: as §2
[15] = test system: Staphylococcus aureus; test: Antibacterial activity against methicillin-resistant Staphylococcus aureus USA 300 infected in mouse RAW264.7 cells assessed as reduction in number of viable intracellular bacteria incubated for 24 hrs by CFU assay; format: functional, organism-based; conditions: USA 300, RAW264.7, 24 h; summary of the method: as §2
[16] = test system: Salmonella typhimurium; test: Antibacterial activity against intracellular multidrug-resistant clinical isolate Salmonella typhimurium CGC18 infected in mouse RAW264.7 cells assessed as reduction in number of intracellular bacteria incubated for 24 hrs in presence of gentamycin by CFU assay; format: functional, organism-based, Salmonella enterica subsp. enterica serovar Typhimurium; conditions: Salmonella enterica, CGC18, RAW264.7, 24 h; summary of the method: as §2
[17] = test system: Salmonella typhimurium; test: Antibacterial activity against intracellular multidrug-resistant Salmonella typhimurium ATCC14028 infected in human HT-29 cells assessed as reduction in viability of intracellular bacteria incubated for 24 hrs in presence of gentamicin by CFU assay; format: functional, organism-based, Salmonella enterica subsp. enterica serovar Typhimurium; conditions: Salmonella enterica, ATCC14028, HT-29, 24 h; summary of the method: as §2
[18] = Cytotoxicity against human HCT-116 cells assessed as reduction in cell viability in presence of gentamicin and measured after 24 hrs by MTT assay; format: toxicity, cell-based; summary of the method: as §3
[19] = Cytotoxicity against human HT-29 cells assessed as reduction in cell viability in presence of gentamicin and measured after 24 hrs by MTT assay; format: toxicity, cell-based; summary of the method: as §3
[20] = Cytotoxicity against human Intestine 407 cells assessed as reduction in cell viability in presence of gentamicin and measured after 24 hrs by MTT assay; format: toxicity, cell-based; summary of the method: as §3
[21] = test system: Salmonella typhimurium; test: Antibacterial activity against intracellular multidrug-resistant Salmonella typhimurium ATCC14028 infected in human Intestine 407 cells assessed as reduction in viability of intracellular bacteria incubated for 24 hrs in presence of gentamicin by CFU assay; format: functional, organism-based, Salmonella enterica subsp. enterica serovar Typhimurium; conditions: Salmonella enterica, ATCC14028, Intestine 407, 24 h; summary of the method: as §2
[22] = test system: Yersinia enterocolitica; test: Antibacterial activity against Yersinia enterocolitica infected in mouse RAW264.7 cells assessed as reduction in number of viable intracellular bacteria incubated for 24 hrs by CFU assay; format: functional, organism-based; conditions: RAW264.7, 24 h; summary of the method: as §4
[23] = test system: Salmonella typhimurium; test: Antibacterial activity against intracellular multidrug-resistant Salmonella typhimurium ATCC14028 infected in mouse RAW264.7 cells assessed as reduction in number of intracellular bacteria incubated for 24 hrs in presence of gentamycin by CFU assay; format: functional, organism-based, Salmonella enterica subsp. enterica serovar Typhimurium; conditions: Salmonella enterica, ATCC14028, RAW264.7, 24 h; summary of the method: as §2

Row | Structure (SMILES) | selectivity ratio [1] | CC50 [2] [µM] | EC50 [3] [µM] | also measured
1 | Fc1ccc(CCNC2=Nc3ccccc3Oc3ccc(Cl)cc32)cc1 | > 2 | > 90 | 45.2 | –
2 | CCC(CC)NC1=Nc2ccccc2Oc2ccc(Cl)cc21 | 2.6 | 72.8 | 28.5 | –
3 | CCCNC1=Nc2ccccc2Oc2ccc(Cl)cc21 | 2 | 112 | 56 | –
4 | Clc1ccc2c(c1)C(NCCCN1CCCCC1)=Nc1ccccc1O2 | 17.5 | 19.6 | 1.12 | –
5 | CCCCCNC1=Nc2ccccc2Oc2ccc(Cl)cc21 | 1.3 | 72.7 | 54.1 | –
6 | Clc1ccc2c(c1)C(NCCN1CCOCC1)=Nc1ccccc1O2 | 2.6 | 84.7 | 32 | –
7 | CN(C)CCNC1=Nc2ccccc2Oc2ccc(Cl)cc21 | 9.5 | 34.6 | 3.65 | –
8 | CC(C)CCNC1=Nc2ccccc2Oc2ccc(Cl)cc21 | 1.3 | 70.1 | 55.1 | –
9 | Clc1ccc2c(c1)C(NCCCN1CCCC1)=Nc1ccccc1O2 | 14.6 | 16.3 | 1.12 | –
10 | Clc1ccc2c(c1)C(NCC1CC1)=Nc1ccccc1O2 | 1.8 | 80.3 | 44 | –
11 | O=C1CCCN1CCCNC1=Nc2ccccc2Oc2ccc(Cl)cc21 | – | > 90 | > 90 | –
12 | Clc1ccc2c(c1)C(NCCN1CCNCC1)=Nc1ccccc1O2 | 60 | 23.4 | 0.39 | EC50 [4]: 0.28 µM; EC50 [5]: 0.22 µM; CC50 at 24 h [6]: 28.4 µM; EC50 [7]: 0.64 µM; CC50 at 24 h [8]: 30.3 µM; CC50 at 24 h [9]: 15.4 µM; EC50 [10]: 1.51 µM; EC50 [11]: 2.47 µM; EC50 [12]: 0.22 µM; CC50 at 24 h [13]: 20.7 µM; EC50 [14]: 1.78 µM; EC50 [15]: 1.73 µM; EC50 [16]: 0.63 µM; EC50 [17]: 4.05 µM; CC50 at 24 h [18]: 41 µM; CC50 at 24 h [19]: 32.5 µM; CC50 at 24 h [20]: 40.5 µM; EC50 [21]: 3 µM; EC50 [22]: 0.83 µM; EC50 [23]: 0.24 µM
13 | CN1CCCC1CCNC1=Nc2ccccc2Oc2ccc(Cl)cc21 (stereo not drawn) | 18.9 | 23 | 1.22 | –
